Data reported in ChEMBL document CHEMBL2021884, “Azaindenoisoquinolines as topoisomerase I inhibitors and potential anticancer agents: a systematic study of structure-activity relationships” (2012).
Active and inactive are the calls of the source. The calls are words filed in the database; no cut-off is given here.

What was measured:
SN12C [1] = assay: Growth inhibition of human SN12C cells after 48 hrs by sulforhodamine B assay; format: functional
In short: (§1)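 NCI 60-cell-line screen: cells exposed 48 h to five 10-fold dilutions starting at 100 μM (range 10−4 to 10−8 M), then stained with sulforhodamine B. Optical densities relative to control plotted against log concentration. GI50 interpolated between points above and below 50% growth. Single determinations.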

DU-145 [2] = assay: Growth inhibition of human DU145 cells after 48 hrs by sulforhodamine B assay; format: functional; details: DU-145, 48 h; in short: as §1
OVCAR-3 [3] = assay: Growth inhibition of human OVCAR3 cells after 48 hrs by sulforhodamine B assay; format: functional; details: OVCAR-3, 48 h; in short: as §1
[4] = target: T1, DNA topoisomerase 1 (Homo sapiens) (UniProt P11387); assay: Inhibition of human recombinant topoisomerase 1-mediated DNA cleavage using [32P]-3'-end-labeled 117-bp DNA fragment as substrate at 0.1 to 100 uM after 20 mins by SDS-PAGE analysis
T1 sequence (whole entry): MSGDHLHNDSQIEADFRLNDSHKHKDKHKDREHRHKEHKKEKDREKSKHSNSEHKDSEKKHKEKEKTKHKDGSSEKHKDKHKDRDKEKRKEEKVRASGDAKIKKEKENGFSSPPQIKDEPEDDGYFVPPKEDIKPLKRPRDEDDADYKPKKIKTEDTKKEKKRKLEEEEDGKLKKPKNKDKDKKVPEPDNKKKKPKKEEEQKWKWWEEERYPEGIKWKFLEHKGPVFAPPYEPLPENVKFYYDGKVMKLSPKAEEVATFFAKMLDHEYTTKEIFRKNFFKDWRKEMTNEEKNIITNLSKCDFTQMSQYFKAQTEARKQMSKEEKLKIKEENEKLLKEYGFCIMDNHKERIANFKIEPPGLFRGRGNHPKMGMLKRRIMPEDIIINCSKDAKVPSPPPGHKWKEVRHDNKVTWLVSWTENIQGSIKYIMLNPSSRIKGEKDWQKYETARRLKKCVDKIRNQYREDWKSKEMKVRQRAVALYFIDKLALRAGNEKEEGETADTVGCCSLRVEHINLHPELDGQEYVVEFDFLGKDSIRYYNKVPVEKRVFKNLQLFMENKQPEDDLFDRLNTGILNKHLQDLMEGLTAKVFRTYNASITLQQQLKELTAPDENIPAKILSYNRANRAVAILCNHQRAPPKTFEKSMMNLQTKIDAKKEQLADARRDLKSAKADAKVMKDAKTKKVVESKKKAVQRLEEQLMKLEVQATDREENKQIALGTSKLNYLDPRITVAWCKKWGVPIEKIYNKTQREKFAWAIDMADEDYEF
In short: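 Human Top1 expressed in baculovirus and purified. Substrate is a 117-bp oligonucleotide carrying the pBluescript SK(−) cleavage sites, 3′-end-labeled by Klenow fill-in with [α-32P]dGTP. Compound at 0.1, 1, 10, 100 μM; reaction stopped with 0.5% SDS (final) plus formamide loading dye.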

UACC-62 [5] = assay: Growth inhibition of human UACC62 cells after 48 hrs by sulforhodamine B assay; format: functional; details: UACC-62, 48 h; in short: as §1
HOP-62 [6] = assay: Growth inhibition of human HOP62 cells after 48 hrs by sulforhodamine B assay; format: functional; details: HOP-62, 48 h; in short: as §1
SF-539 [7] = assay: Growth inhibition of human SF539 cells after 48 hrs by sulforhodamine B assay; format: functional; details: SF-539, 48 h; in short: as §1
HCT-116 [8] = assay: Growth inhibition of human HCT116 cells after 48 hrs by sulforhodamine B assay; format: functional; details: HCT-116, 48 h; in short: as §1
MCF7 [9] = assay: Growth inhibition of human MCF7 cells after 48 hrs by sulforhodamine B assay; format: functional; details: MCF7, 48 h; in short: as §1
DU-145 [10] = assay: Growth inhibition of human DU145 cells at 10 uM after 48 hrs by sulforhodamine B assay; format: functional, cell-based
In short: (§2)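 NCI screen single-concentration test at 10 μM, 48 h exposure, sulforhodamine B staining. Optical density read relative to untreated control. Used as initial testing to decide whether multi-dose GI50 testing was warranted.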

MCF7 [11] = assay: Growth inhibition of human MCF7 cells at 10 uM after 48 hrs by sulforhodamine B assay; format: functional, cell-based; in short: as §2
OVCAR-3 [12] = assay: Growth inhibition of human OVCAR3 cells at 10 uM after 48 hrs by sulforhodamine B assay; format: functional, cell-based; in short: as §2
HCT-116 [13] = assay: Growth inhibition of human HCT116 cells at 10 uM after 48 hrs by sulforhodamine B assay; format: functional, cell-based; in short: as §2
SF-539 [14] = assay: Growth inhibition of human SF539 cells at 10 uM after 48 hrs by sulforhodamine B assay; format: functional, cell-based; in short: as §2
HOP-62 [15] = assay: Growth inhibition of human HOP62 cells at 10 uM after 48 hrs by sulforhodamine B assay; format: functional, cell-based; in short: as §2
UACC-62 [16] = assay: Growth inhibition of human UACC62 cells at 10 uM after 48 hrs by sulforhodamine B assay; format: functional, cell-based; in short: as §2
SN12C [17] = assay: Growth inhibition of human SN12C cells at 10 uM after 48 hrs by sulforhodamine B assay; format: functional, cell-based; in short: as §2
[18] = target: T1, DNA topoisomerase 1 (Homo sapiens); assay: Inhibition of human recombinant topoisomerase 1-mediated DNA cleavage using [32P]-3'-end-labeled 117-bp DNA fragment as substrate at 100 uM after 20 mins by SDS-PAGE analysis
In short: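 Human recombinant Top1 purified from baculovirus. Substrate: 117-bp oligonucleotide 3′-end-labeled by Klenow fill-in with [α-32P]dGTP, ~2 nM. Compounds tested at 0.1–100 μM. Stopped with 0.5% SDS plus formamide loading dye. Cleavage sites scored on gel.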

SMILES | GI50 (SN12C [1]) [nM] | GI50 (DU-145 [2]) [nM] | GI50 (OVCAR-3 [3]) [nM] | inhibition [4] | GI50 (UACC-62 [5]) [nM] | GI50 (HOP-62 [6]) [nM] | GI50 (SF-539 [7]) [nM] | GI50 (HCT-116 [8]) [nM] | GI50 (MCF7 [9]) [nM] | growth inhibition (GI) (DU-145 [10]) | growth inhibition (GI) (MCF7 [11]) | growth inhibition (GI) (OVCAR-3 [12]) | growth inhibition (GI) (HCT-116 [13]) | growth inhibition (GI) (SF-539 [14]) | growth inhibition (GI) (HOP-62 [15]) | growth inhibition (GI) (UACC-62 [16]) | growth inhibition (GI) (SN12C [17]) | inhibition [18]
COc1cnc2c(c1)C(=O)c1c-2n(CCCN2CCOCC2)c(=O)c2ccccc12 | 2600 | 3600 | 6300 | Active | 1700 | 4100 | 3500 | 2500 | 600 | – | – | – | – | – | – | – | – | –
COc1cc2c3c(n(CCCN(C)C)c(=O)c2cc1OC)-c1cccnc1C3=O | – | – | – | Active | – | – | – | – | – | Active | Active | Active | Active | Active | Active | Active | Active | –
COc1cc2c3c(n(CCCN4CCOCC4)c(=O)c2cc1OC)-c1ccncc1C3=O | 5900 | 7600 | 12000 | Active | 85000 | 5000 | > 100000 | 390 | 1900 | – | – | – | – | – | – | – | – | –
COc1cnc2c(c1)C(=O)c1c-2n(CCCN(C)C)c(=O)c2ccccc12 | 260 | 300 | 940 | Active | 540 | 300 | 570 | 340 | 210 | – | – | – | – | – | – | – | – | –
COc1cc2c3c(n(CCCN(C)C)c(=O)c2cc1OC)-c1cnccc1C3=O | – | – | – | Active | – | – | – | – | – | Active | Active | Active | – | Active | Active | Active | Active | –
COc1cc2c3c(n(C)c(=O)c2cc1OC)-c1cc2c(cc1C3=O)OCO2 | 26000 | 4800 | – | – | 560 | 2800 | 1700 | – | 1900 | – | – | – | – | – | – | – | – | Active
CC[C@@]1(O)C(=O)OCc2c1cc1n(c2=O)Cc2cc3ccccc3nc2-1 [CAMPTOTHECIN] | – | – | – | – | – | – | – | – | 13 | – | – | – | – | – | – | – | – | –
COc1cc2c3c(n(CCCN4CCOCC4)c(=O)c2cc1OC)-c1cnccc1C3=O | 16000 | 24000 | 24000 | Active | 48000 | 6500 | 40000 | 2500 | 4100 | – | – | – | – | – | – | – | – | –
COc1cnc2c(c1)C(=O)c1c-2n(CCCN(C)C)c(=O)c2cc(OC)c(OC)cc12 | 3600 | 880 | 2900 | Active | 3900 | 920 | 1100 | 1500 | 130 | – | – | – | – | – | – | – | – | –
COc1cc2c3c(n(CCCN4CCOCC4)c(=O)c2cc1OC)-c1ncccc1C3=O | 520 | 310 | 370 | Active | 100 | 300 | – | 220 | 52 | – | – | – | – | – | – | – | – | –
COc1cc2c3c(n(CCCN(C)C)c(=O)c2cc1OC)-c1ccncc1C3=O | 8500 | 2900 | 7400 | Active | > 100000 | 6500 | 12000 | 620 | 3900 | – | – | – | – | – | – | – | – | –
COc1cnc2c(c1)C(=O)c1c-2n(CCCN2CCOCC2)c(=O)c2cc(OC)c(OC)cc12 | 340 | 340 | 310 | Active | 220 | 240 | 270 | 330 | 100 | – | – | – | – | – | – | – | – | –
COc1cnc2c(c1)C(=O)c1c-2n(CCCN(C)C)c(=O)c2cc([N+](=O)[O-])ccc12 | 57 | 51 | 140 | Active | 52 | 54 | 78 | 74 | 24 | – | – | – | – | – | – | – | – | –
COc1cnc2c(c1)C(=O)c1c-2n(CCCN2CCOCC2)c(=O)c2cc([N+](=O)[O-])ccc12 | 43 | 40 | 110 | Active | 40 | 51 | 35 | 50 | 20 | – | – | – | – | – | – | – | – | –
COc1ccc2c(n1)C(=O)c1c-2n(CCCN(C)C)c(=O)c2cc(OC)c(OC)cc12 | – | – | – | Active | – | – | – | – | – | Active | Active | Active | Active | Active | Active | Active | Active | –
COc1ccc2c(n1)C(=O)c1c-2n(CCCN2CCOCC2)c(=O)c2cc(OC)c(OC)cc12 | – | – | – | Active | – | – | – | – | – | Active | Active | Active | Active | Active | Active | – | Active | –
COc1cc2c3c(n(CCCN(C)C)c(=O)c2cc1OC)-c1ncccc1C3=O | 3200 | 1700 | 3600 | Active | 13000 | 3400 | 4100 | 1600 | 440 | – | – | – | – | – | – | – | – | –
